Data published in article PMC3215888 (Cancer Chemotherapy and Pharmacology, 2011).
Read-outs that look alike come from different tables or passages of the source.

Legend:
Toxicity = assay type: in vivo, mice; conditions: leukemia models at the MTD
In short: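 Deaths counted in control and treated arms of the xenograft efficacy studies (10 mice per solid tumor group, 8 per ALL group). A group would be excluded from analysis if mortality exceeded 25%.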

[1] = tested on: TC-71 Ewing sarcoma cell line; assay: DIMSCAN in vitro testing, 96 h; assay type: cell-based; conditions: for IC50: TC-71, 96 h
In short: (§1)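 Neuroblastoma and Ewing sarcoma lines, STR-verified and maintained as in the originators' reports. Exposed for 96 h to test compound (DMSO stock diluted in medium) at 1 nM–10 μM. Viable cells quantified by fluorescein diacetate fluorescence with DIMSCAN digital image microscopy. Absolute IC50 = concentration giving 50% growth inhibition vs controls. Relative IC50 = concentration giving 50% of the maximum inhibitory effect.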

[2] = tested on: CHLA-258 Ewing sarcoma cell line; assay: DIMSCAN in vitro testing, 96 h; assay type: cell-based; conditions: for IC50: 96 h
In short: as §1

[3] = tested on: TC-32 Ewing sarcoma cell line; assay: DIMSCAN in vitro testing, 96 h; assay type: cell-based; conditions: for IC50: Homo sapiens, TC-32, 96 h
In short: as §1

[4] = tested on: NB-1643 Neuroblastoma xenograft; assay type: in vivo, mice
In short: (§2)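 Female CB17 scid mice bearing subcutaneous tumors, 10 per group. Dosed by oral gavage twice daily, 5 days weekly for 6 weeks, at 20.8, 10.4, 5.2 or 2.6 mg/kg, in 10% 2-hydroxypropyl-β-cyclodextrin/1% sodium bicarbonate. Event = quadrupled tumor volume; EFS by Kaplan–Meier, exact log-rank test. Per-mouse scores PD/SD/PR (≥50% regression)/CR (<0.10 cm3)/MCR; group median reported. PR, CR and MCR count as objective responses.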

[5] = tested on: LA–N-6 neuroblastoma cell line; assay: DIMSCAN in vitro testing, 96 h; assay type: cell-based; conditions: for IC50: Neuroblastoma cell, 96 h
In short: as §1

KT-10 Wilms xenograft = assay type: in vivo, mice
In short: as §2

[6] = tested on: SMS-KCNR neuroblastoma cell line; assay: DIMSCAN in vitro testing, 96 h; assay type: cell-based; conditions: for IC50: 96 h
In short: as §1

[7] = tested on: CHLA-10 Ewing sarcoma cell line; assay: DIMSCAN in vitro testing, 96 h; assay type: cell-based; conditions: for IC50: 96 h
In short: as §1

[8] = tested on: NB-SD Neuroblastoma xenograft; assay type: in vivo, mice
In short: as §2

[9] = tested on: SMS-SAN neuroblastoma cell line; assay: DIMSCAN in vitro testing, 96 h; assay type: cell-based; conditions: for IC50: Neuroblastoma cell, 96 h
In short: as §1

[10] = tested on: SK-N-BE(2) neuroblastoma cell line; assay: DIMSCAN in vitro testing, 96 h; assay type: cell-based; conditions: minimum T/C
In short: as §1

SMILES: COc1cc(Nc2ncc3c(n2)-c2ccc(Cl)cc2C(c2c(F)cccc2OC)=NC3)ccc1C(=O)O [MLN8237]
- mice that died in the treated arm (Toxicity): 5 of 24
- IC50 ([1]; read-out: Absolute IC50): 102 nM
- IC50 ([1]; read-out: Relative IC50): 100 nM
- Ymin ([1]; TC-71, minimum T/C): 10.0%
- IC50 ([2]; read-out: Absolute IC50): 132 nM
- IC50 ([2]; read-out: Relative IC50): 82 nM
- Ymin ([2]; CHLA-258, minimum T/C): 18.8%
- IC50 ([3]; read-out: Absolute IC50): 39 nM
- IC50 ([3]; read-out: Relative IC50): 34 nM
- Ymin ([3]; TC-32, minimum T/C): 6.5%
- EFS T/C ([4]; 2.6 mg/kg): 1.2
- EFS activity ([4]; 2.6 mg/kg): Low
- Estimate of median time to event ([4]; 2.6 mg/kg): 20.3 days
- Median group response ([4]; 2.6 mg/kg): PD1 (if the TGD value ≤1.5, that mouse was considered PD1)
- Response activity ([4]; 2.6 mg/kg): Low
- Tumor volume T/C ([4]; 2.6 mg/kg): 1.01
- Median RTV/hCD45 at end of study ([4]; 2.6 mg/kg): >4
- EFS T/C ([4]; 5.2 mg/kg): >2.4
- EFS activity ([4]; 5.2 mg/kg): High
- Response activity ([4]; 5.2 mg/kg): High
- Tumor volume T/C ([4]; 5.2 mg/kg): 0.38
- Median RTV/hCD45 at end of study ([4]; 5.2 mg/kg): 0.4
- EFS T/C ([4]; 10.4 mg/kg): >2.4
- EFS activity ([4]; 10.4 mg/kg): High
- Median group response ([4]; 10.4 mg/kg): MCR
- Response activity ([4]; 10.4 mg/kg): High
- Tumor volume T/C ([4]; 10.4 mg/kg): 0.30
- Median RTV/hCD45 at end of study ([4]; 10.4 mg/kg): 0.0
- EFS T/C ([4]; 20.8 mg/kg): >2.4
- EFS activity ([4]; 20.8 mg/kg): High
- Median group response ([4]; 20.8 mg/kg): MCR
- Response activity ([4]; 20.8 mg/kg): High
- Tumor volume T/C ([4]; 20.8 mg/kg): 0.14
- Median RTV/hCD45 at end of study ([4]; 20.8 mg/kg): 0.0
- Ymin ([5]; LA–N-6, minimum T/C): 32.1%
- IC50 ([5]; read-out: Absolute IC50): 54 nM
- IC50 ([5]; read-out: Relative IC50): 31 nM
- EFS T/C (KT-10 Wilms xenograft; 2.6 mg/kg): 1.0
- EFS activity (KT-10 Wilms xenograft; 2.6 mg/kg): Low
- Estimate of median time to event (KT-10 Wilms xenograft; 2.6 mg/kg): 9.6 days
- Median group response (KT-10 Wilms xenograft; 2.6 mg/kg): PD1 (if the TGD value ≤1.5, that mouse was considered PD1)
- Response activity (KT-10 Wilms xenograft; 2.6 mg/kg): Low
- Tumor volume T/C (KT-10 Wilms xenograft; 2.6 mg/kg): 0.84
- Median RTV/hCD45 at end of study (KT-10 Wilms xenograft; 2.6 mg/kg): >4
- EFS T/C (KT-10 Wilms xenograft; 5.2 mg/kg): 1.7
- EFS activity (KT-10 Wilms xenograft; 5.2 mg/kg): Low
- Estimate of median time to event (KT-10 Wilms xenograft; 5.2 mg/kg): 16.0 days
- Median group response (KT-10 Wilms xenograft; 5.2 mg/kg): PD2 (if the TGD value >1.5, the mouse was considered PD2)
- Response activity (KT-10 Wilms xenograft; 5.2 mg/kg): Int
- Tumor volume T/C (KT-10 Wilms xenograft; 5.2 mg/kg): 0.71
- Median RTV/hCD45 at end of study (KT-10 Wilms xenograft; 5.2 mg/kg): >4
- EFS T/C (KT-10 Wilms xenograft; 10.4 mg/kg): 1.5
- EFS activity (KT-10 Wilms xenograft; 10.4 mg/kg): Low
- Estimate of median time to event (KT-10 Wilms xenograft; 10.4 mg/kg): 14.6 days
- Median group response (KT-10 Wilms xenograft; 10.4 mg/kg): PD1 (if the TGD value ≤1.5, that mouse was considered PD1)
- Response activity (KT-10 Wilms xenograft; 10.4 mg/kg): Low
- Tumor volume T/C (KT-10 Wilms xenograft; 10.4 mg/kg): 0.53
- Median RTV/hCD45 at end of study (KT-10 Wilms xenograft; 10.4 mg/kg): >4
- EFS T/C (KT-10 Wilms xenograft; 20.8 mg/kg): >4.4
- EFS activity (KT-10 Wilms xenograft; 20.8 mg/kg): High
- Median group response (KT-10 Wilms xenograft; 20.8 mg/kg): MCR
- Response activity (KT-10 Wilms xenograft; 20.8 mg/kg): High
- Tumor volume T/C (KT-10 Wilms xenograft; 20.8 mg/kg): 0.35
- Median RTV/hCD45 at end of study (KT-10 Wilms xenograft; 20.8 mg/kg): 0.0
- IC50 ([6]; read-out: Absolute IC50): 10 nM
- IC50 ([6]; read-out: Relative IC50): 9 nM
- Ymin ([6]; minimum T/C): 6.6%
- IC50 ([7]; read-out: Absolute IC50): 60 nM
- IC50 ([7]; read-out: Relative IC50): 56 nM
- Ymin ([7]; CHLA-10, minimum T/C): 4.7%
- EFS T/C ([8]; 2.6 mg/kg): 1.6
- EFS activity ([8]; 2.6 mg/kg): Low
- Estimate of median time to event ([8]; 2.6 mg/kg): 15.2 days
- Median group response ([8]; 2.6 mg/kg): PD1 (if the TGD value ≤1.5, that mouse was considered PD1)
- Response activity ([8]; 2.6 mg/kg): Low
- Tumor volume T/C ([8]; 2.6 mg/kg): 0.59
- Median RTV/hCD45 at end of study ([8]; 2.6 mg/kg): >4
- EFS T/C ([8]; 5.2 mg/kg): 2.2
- EFS activity ([8]; 5.2 mg/kg): Int
- Estimate of median time to event ([8]; 5.2 mg/kg): 20.9 days
- Median group response ([8]; 5.2 mg/kg): PD2 (if the TGD value >1.5, the mouse was considered PD2)
- Response activity ([8]; 5.2 mg/kg): Int
- Tumor volume T/C ([8]; 5.2 mg/kg): 0.60
- Median RTV/hCD45 at end of study ([8]; 5.2 mg/kg): >4
- EFS T/C ([8]; 10.4 mg/kg): 3.9
- EFS activity ([8]; 10.4 mg/kg): Int
- Estimate of median time to event ([8]; 10.4 mg/kg): 37.5 days
- Median group response ([8]; 10.4 mg/kg): PD2 (if the TGD value >1.5, the mouse was considered PD2)
- Response activity ([8]; 10.4 mg/kg): Int
- Tumor volume T/C ([8]; 10.4 mg/kg): 0.50
- Median RTV/hCD45 at end of study ([8]; 10.4 mg/kg): >4
- EFS T/C ([8]; 20.8 mg/kg): >4.4
- EFS activity ([8]; 20.8 mg/kg): High
- Response activity ([8]; 20.8 mg/kg): Int
- Tumor volume T/C ([8]; 20.8 mg/kg): 0.47
- Median RTV/hCD45 at end of study ([8]; 20.8 mg/kg): 0.9
- IC50 ([9]; read-out: Absolute IC50): 20 nM
- IC50 ([9]; read-out: Relative IC50): 18 nM
- Ymin ([9]; SMS-SAN, minimum T/C): 5.9%
- Ymin [10]: 16.5%
